High-throughput results (PubChem BioAssay)
L929 necroptosis: L929 zVAD cell death inhibition; L929 zVAD necroptosis rescue, ATP luminescence, 24 h; with zVAD 60 µM; viability rescue, % at 10 µM; 0.38% of 220,000 active; AID 1377;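 active means activation, scaled between plate controls, above about 75%, limit read from the data; inactive means activation under that limit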;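 further: 0% = zVAD with DMSO and 100% = DMSO alone without zVAD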
Beta2AR agonist: human beta-2 adrenergic receptor agonism by FAP | Am2.2-beta2AR cells, FAP receptor internalization, flow cytometry | response, % (no concentration beside the values) | 0.43% of 340,000 active;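 active means response above a set limit, near 3 SD of response in nonfluorescent compounds, cut at about 42% in these data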
Target sequence (P07550 whole entry, looked up): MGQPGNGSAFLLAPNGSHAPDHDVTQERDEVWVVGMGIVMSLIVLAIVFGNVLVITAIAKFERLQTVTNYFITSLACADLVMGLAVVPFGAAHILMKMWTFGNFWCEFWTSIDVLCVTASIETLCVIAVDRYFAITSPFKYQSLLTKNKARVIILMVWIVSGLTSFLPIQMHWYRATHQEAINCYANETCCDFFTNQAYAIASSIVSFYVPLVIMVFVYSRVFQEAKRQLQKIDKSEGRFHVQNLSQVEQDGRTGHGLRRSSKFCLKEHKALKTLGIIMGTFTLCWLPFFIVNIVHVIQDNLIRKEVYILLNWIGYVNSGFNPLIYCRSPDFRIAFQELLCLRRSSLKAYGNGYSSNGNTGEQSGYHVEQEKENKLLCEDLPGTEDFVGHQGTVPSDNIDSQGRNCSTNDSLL
TNF death inh: TNF-alpha cell death inhibition in Jurkat FADD-/- cells. 0.068% of 220,000 active. activation (protection from cell death), % at 10 µM. Jurkat FADD-/- TNF necroptosis rescue, ATP luminescence, 24 h; 0 = TNF only, 100 = no-TNF cells. AID 463075;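 active means activation, meaning protection from cell death, of at least 50% relative to plate controls; inactive means activation below 50%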;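 further: necroptosis triggered by 40 ng/mL TNF-alpha added together with compound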
Dynein cargo inh: blocks dynein driven cargo transport along microtubules | 3617.4 mouse cells, GR-EGFP nuclear translocation imaging; test concentration mostly 20 µM; stimulated with dexamethasone, 1 µM; active compounds read low | z-score, hits read low | 0.47% of 220,000 active | AID 1381;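 active means plate z-score of nuclear minus cytoplasmic receptor signal below a set negative limit, without overly bright fluorescence or cell loss, cut at about -3.5 in these data, passing the limit was not always enough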;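 further: z-score of nuclear minus cytoplasmic ring GR-EGFP intensity difference per well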
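Buffer or medium: tet-free medium with charcoal-stripped serum / Also added: dexamethasone agonist, 1.0 µM final, for 30 min / Timing: induction 48 h, compound 1 h, agonist 30 min / Measured by: high-content fluorescence imaging after fixation / Read-out: nuclear-to-cytoplasmic GR-EGFP distribution per well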
Mdm2 ligase inh: blocks human Mdm2 ubiquitin ligase activity; Q00987; cell-based MDM2 ubiquitination luciferase reporter, 2 h; 0 = plate control, 100 = twice control, blank-subtracted; signal enhancement, % at 5 µM; 0.11% of 210,000 active; AID 1230;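 active means signal enhancement of 30% or more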;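 further: luminescence tracks abundance of the self-degrading MDM2-luciferase fusion protein; higher signal means inhibition of MDM2 E3 ligase activity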
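Assay system: stable mammalian line carrying autodegrading MDM2–luciferase fusion reporter; amount: 2000 cells seeded into each well; buffer or medium: DMEM; benchmarks: plate control and blank wells; signal: luciferase luminescence; timing: 2 h compound exposure at 37 °C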
Beta2AR ag CP1: human beta-2 adrenergic receptor agonism, cherry pick | shares compounds with Beta2AR agonist | Am2.2-beta2AR cells, FAP surface receptor, flow cytometry; active compounds read low | percent response (surface receptor), % at 10 µM | 25% of 1,100 active | AID 540358;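 active means surface receptor percent response at or below 58%, roughly 3 SD from nonfluorescent compounds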
B2AR FAP counter: flagged in Am2.2 fluorescence counterscreen for beta-2AR agonists. calls only at 10 µM. AID 588765. 1,100 tested, under 10 active. shares compounds with Beta2AR agonist. Am2.2 cells, FAP fluorogen flow cytometry; active compounds read low;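 active means percent response below a set limit in fluorescence channel 1 and below 50% in channel 8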
The depositor's hits bear a star; i = inactive; . = no result given; ! = not active in a repeat. Hits are enriched below; roughly 0.97% of the tested compounds scored in any of these assays.

SMILES	L929 necroptosis	Beta2AR agonist	TNF death inh	Dynein cargo inh	Mdm2 ligase inh	Beta2AR ag CP1	B2AR FAP counter
COc1cc(-n2c(=O)c3ccccc3n(CC(=O)OCc3ccccc3)c2=O)cc(OC)c1OC	0.5	-1.6	-0.2	-0.665	-5.5	.	.
COc1cccc(/C(O)=C/c2nc3ccc(C(=O)NCCc4cccc(C)c4)cc3[nH]c2=O)c1	12.0	-39.4	0.3	-2.24	-21.2	.	.
Cc1ccccc1N1CCN(c2ncnc3c2cnn3Cc2ccc(Cl)cc2)CC1	7.2	43.7*	-1.6	-1.28	-2.9	98.2	i
Cc1cc(S(=O)(=O)N2CCOCC2)ccc1OCC(=O)Nc1cccc(F)c1	.	6.6	.	.	.	125.8	i
COCCNC(=O)c1ccc(N2CCCCC2)c(NS(=O)(=O)c2ccc(C)cc2)c1	0.2	-6.9	-0.8	-0.0657	-1.8	.	.
CCOc1ccc(C(=O)NCC(=O)N2CCC(C)CC2)cc1OCC	-0.1	-0.6	1.0	0.679	-7.9	.	.
Clc1ccccc1C1Nc2cccc3cccc(c23)N1	.	10.9	.	.	.	.	.
CN(C(=O)CSc1nc(-c2ccc(C(C)(C)C)cc2)c(C#N)c(=O)[nH]1)C1CCCCC1	.	14.8	.	.	.	104.9	i
COc1ccc(C(=O)NCC(=O)OCC(=O)Nc2cc(OC)ccc2OC)cc1	0.1	64.5*	0.6	-0.697	-8.7	102.5	i
COc1ccc(OC)c(S(=O)(=O)N(C)CC(=O)N2CCN(c3ccc(F)cc3)CC2)c1	1.0	-16.1	-0.2	-0.715	-21.4	99.9	i
S=C(Nc1ccccc1)Nc1nccs1	16.5	-0.2	-16.1	0.871	-16.8	94.0	i
COc1cc(CNCCc2ccc(S(N)(=O)=O)cc2)ccc1OCc1ccc(Cl)cc1	4.2	54.6*	-12.4	-0.244	-17.7	93.0	i
Cc1cccc(OCC(=O)Nc2ccc3c(c2)nc(CCN2CCN(C)CC2)n3C)c1	0.0	-0.6	-0.9	0.595	-12.4	112.3	i
CCOC(=O)c1ccc(N=c2sc(C(=O)OC)cc(=O)n2-c2ccc(C(=O)OCC)cc2)cc1	.	48.1*	-15.5	-3.31	.	49.7*	i
Cc1cc(C)c2c(N)c(-c3nnc(SCc4ccc(Cl)cc4)n3C)sc2n1	-0.1	111.1*	1.3	0.748	-10.9	21.3*	i
CCN(CC)c1ccc(NC(=O)c2cccc(OC)c2)c(C)c1	0.9	9.9	-6.8	0.802	-6.1	.	.
Clc1ccc(-c2nnnn2-c2ccc(Cl)cc2)cc1	-0.2	-15.7	2.8	-0.497	0.6	.	.
COc1ccc(N(CC(=O)NCC2CCCO2)C(=O)CCC(=O)Nc2cc(C)on2)cc1OC (stereo unspecified)	.	0.3	.	.	.	.	.
CC(=O)Nc1ccc(S(=O)(=O)N(Cc2cccnc2)Cc2cc3ccccc3[nH]c2=O)cc1	.	73.9*	.	.	.	28.7*	i
CCOc1cc(CNCCc2ccc(S(N)(=O)=O)cc2)ccc1OCc1ccc(Cl)cc1	5.9	49.5*	-26.6	0.575	-18.4	31.2*	i
CC(=O)N1c2ccccc2C2(C)C(C1(C)C)C2(Cl)Cl (stereo unspecified)	-0.1	7.1	-0.4	-0.58	-8.6	.	.
Cc1cc(Br)ccc1OCc1nnc(-c2ccccc2)o1	.	-4.2	.	.	.	118.0	i
COc1ccc(OC)c(S(=O)(=O)N(C)CC(=O)N2CCN(c3ccccc3F)CC2)c1	-0.6	-3.1	-1.6	1.5	-10.5	106.0	i
CCOC(=O)C1(C)C=C(Nc2ccc(O)cc2)C(=O)N1c1ccc(O)cc1 (stereo unspecified)	1.1	51.8*	2.6	-0.206	8.6	27.5*	i
CCOc1ccc(CNC(=O)C2CCN(c3nnc(C)c4c(C)n(-c5ccc(C)cc5)nc34)CC2)cc1	.	54.9*	.	.	.	95.4	i
SMILES	L929 necroptosis	Beta2AR agonist	TNF death inh	Dynein cargo inh	Mdm2 ligase inh	Beta2AR ag CP1	B2AR FAP counter
COc1ccc(OCC(=O)Nc2ccc3c(c2)nc(CCN2CCCC2)n3C)cc1	.	8.5	.	.	.	.	.
Cc1nc(SCc2nc3c(C)cccc3[nH]2)c2oc3ccccc3c2n1	.	-5.6	.	.	.	.	.
Cc1ccc2oc(=O)n(CCOc3ccccc3C)c2c1	-0.9	-3.1	-1.3	0.245	-1.5	.	.
Cc1ccc(-c2noc(-c3ccccc3C(=O)N3CCN(C)CC3)n2)cc1	-0.1	0.5	-2.5	0.424	-5.0	.	.
CC(C)(C)c1nn(-c2ccccc2)c2nc(Cl)c(C=O)cc12	0.3	1.0	-8.7	0.882	-10.5	.	.
COc1ccccc1CCNC(=O)C1CCN(c2nnc(C)c3c(C)n(-c4ccc(C)cc4)nc23)CC1	.	30.7	.	.	.	.	.
COc1cccc(CNC(=O)c2ccc(CS(=O)Cc3ccc(C)cc3)o2)c1 (stereo unspecified)	.	4.4	.	.	.	.	.
CC(=O)Nc1ccc(S(=O)(=O)N(Cc2ccco2)Cc2cc3ccccc3[nH]c2=O)cc1	.	106.3*	.	.	.	23.5*	i
CCN(CC)c1ccc(NC(=O)c2cc(OC)cc(OC)c2)c(C)c1	-1.6	55.2*	-10.3	-0.346	-5.4	77.9	i
CCOc1cc(/C=C2\CN(C)C/C(=C\c3ccc(O)c(OCC)c3)C2=O)ccc1O	.	46.0*	.	.	.	72.6	i
COC(=O)CSc1nc(C2CC2)cc(C(F)(F)F)c1C#N	0.2	0.6	0.0	-0.531	-10.1	.	.
COc1cc(CNCCc2ccc(S(N)(=O)=O)cc2)ccc1OCC(=O)NC1CCCCC1	0.8	-6.7	-2.4	0.4	6.5	.	.
C=CCn1c(CC(C)(C)C)nc2ccccc21	1.8	-6.6	0.8	-0.542	-9.0	.	.
Cc1c(Br)c([N+](=O)[O-])nn1CCCC(=O)Nc1sc2c(c1C#N)CCC2	1.1	59.4*	2.0	-0.19	-3.9	128.2	i
Cn1c(N)c(C(=O)CSc2nnc(C3CC3)n2-c2ccccc2)c(=O)[nH]c1=O	.	-5.3	.	.	.	.	.
COc1ccc(CC(=O)Nc2cccc(-c3nnc(-c4ccc(C)cc4)o3)c2)cc1OC	3.0	49.5*	-14.5	-0.873	-10.4	107.2	i
O=C(Nc1cccnc1)c1cccc(S(=O)(=O)N2CCOCC2)c1	0.5	0.5	0.8	0.796	-1.6	.	.
Cc1ccc(C(=O)N2CCN(c3ccc(NC(=O)c4ccc(Br)o4)cc3)CC2)cc1	1.8	11.6	-1.0	0.292	-19.2	119.8	i
COc1ccc(OC)c(S(=O)(=O)N(C)CC(=O)N2CCOCC2)c1	.	0.6	.	.	.	.	.
CCOC(=O)CN1C(=O)CSc2ccc(S(=O)(=O)N3CCOCC3)cc21	.	4.7	.	.	.	.	.
CC1CCCN(c2ccc([N+](=O)[O-])cc2C(=O)c2ccccc2)C1 (stereo unspecified)	.	42.3*	-14.7	-0.81	1.5	48.6*	i
Cc1nn(-c2ccccc2)c2nc(N)c(C#N)c(-c3ccc(C(C)(C)C)cc3)c12	3.9	1.5	9.0	0.701	-14.5	.	.
Cc1ccc(Cn2nc(C)c(NC(=O)CSc3nc4c(c(C(F)(F)F)n3)CCc3ccccc3-4)c2C)cc1	0.8	46.0*	2.9	1.15	-15.9	73.4	i
O=C1N/C(=N/O)S/C1=C/c1cccc([N+](=O)[O-])c1	-0.1	2.6	1.5	0.39	-93.3	.	.
